Reference: the M2OR odorant receptor database
Changes are numbered by the printed parent chain.

How the values were obtained:
Details in all cases: stereoisomer not certain
O5AP2 A105T = tested on: T1, O5AP2 A105T
T1 sequence (whole entry): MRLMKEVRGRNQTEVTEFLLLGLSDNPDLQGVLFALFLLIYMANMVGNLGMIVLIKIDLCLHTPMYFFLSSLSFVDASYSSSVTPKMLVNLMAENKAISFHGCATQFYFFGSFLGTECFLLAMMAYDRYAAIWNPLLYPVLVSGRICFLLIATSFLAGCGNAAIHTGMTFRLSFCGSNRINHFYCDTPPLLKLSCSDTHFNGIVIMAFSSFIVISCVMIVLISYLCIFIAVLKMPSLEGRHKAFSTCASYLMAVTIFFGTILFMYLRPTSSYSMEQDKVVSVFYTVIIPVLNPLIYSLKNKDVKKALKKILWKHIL
How it was run: (§1)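 Assay methods differ from source to source, frequently being transient luciferase assays in mammalian cell lines. For each receptor–molecule pair, the label responsive (active) applies when the original authors judged the measured signal statistically different from baseline, and non-responsive (inactive) applies otherwise.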

O5AU1 = tested on: T2, O5AU1
T2 sequence (whole entry): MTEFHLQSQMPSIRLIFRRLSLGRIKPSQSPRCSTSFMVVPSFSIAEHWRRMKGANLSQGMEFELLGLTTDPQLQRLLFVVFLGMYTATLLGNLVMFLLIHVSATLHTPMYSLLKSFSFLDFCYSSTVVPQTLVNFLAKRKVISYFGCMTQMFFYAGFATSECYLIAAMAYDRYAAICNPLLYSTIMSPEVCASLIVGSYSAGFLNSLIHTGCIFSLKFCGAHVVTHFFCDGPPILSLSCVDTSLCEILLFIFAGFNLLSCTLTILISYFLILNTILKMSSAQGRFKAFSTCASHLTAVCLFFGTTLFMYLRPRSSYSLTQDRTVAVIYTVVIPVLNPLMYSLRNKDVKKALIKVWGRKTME
How it was run: as §1

O5H14 = tested on: T3, O5H14
T3 sequence (whole entry): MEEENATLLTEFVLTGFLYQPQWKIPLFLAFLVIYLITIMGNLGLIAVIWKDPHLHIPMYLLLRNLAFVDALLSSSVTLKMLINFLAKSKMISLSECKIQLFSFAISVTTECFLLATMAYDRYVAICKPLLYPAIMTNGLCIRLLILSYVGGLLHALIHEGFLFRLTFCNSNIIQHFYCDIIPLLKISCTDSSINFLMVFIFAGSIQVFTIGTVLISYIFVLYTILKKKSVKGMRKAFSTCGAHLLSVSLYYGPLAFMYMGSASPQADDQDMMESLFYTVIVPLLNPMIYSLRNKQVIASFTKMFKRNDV
How it was run: as §1

O5H15 V108I S148T T167S = tested on: T4, O5H15 V108I S148T T167S
T4 sequence (whole entry): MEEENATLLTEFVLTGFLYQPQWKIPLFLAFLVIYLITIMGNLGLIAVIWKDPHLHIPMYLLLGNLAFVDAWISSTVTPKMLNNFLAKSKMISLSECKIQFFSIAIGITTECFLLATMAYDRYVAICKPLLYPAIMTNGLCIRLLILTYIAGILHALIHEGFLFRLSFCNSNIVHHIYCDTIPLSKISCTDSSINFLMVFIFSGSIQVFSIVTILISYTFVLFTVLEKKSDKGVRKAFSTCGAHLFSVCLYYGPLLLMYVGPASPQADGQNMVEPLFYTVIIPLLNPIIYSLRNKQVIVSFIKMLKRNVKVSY
How it was run: as §1

O6C65 T222A = tested on: T5, O6C65 T222A
T5 sequence (whole entry): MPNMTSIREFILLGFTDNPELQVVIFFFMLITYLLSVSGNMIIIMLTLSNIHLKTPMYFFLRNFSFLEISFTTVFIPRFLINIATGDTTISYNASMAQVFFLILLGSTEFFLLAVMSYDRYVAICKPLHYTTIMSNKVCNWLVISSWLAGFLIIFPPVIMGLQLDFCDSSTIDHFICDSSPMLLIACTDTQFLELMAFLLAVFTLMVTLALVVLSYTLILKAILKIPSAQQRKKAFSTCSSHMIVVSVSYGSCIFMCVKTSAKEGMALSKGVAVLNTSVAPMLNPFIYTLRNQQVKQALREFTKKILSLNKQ
How it was run: as §1

O6C70 L181P = tested on: T6, O6C70 L181P
T6 sequence (whole entry): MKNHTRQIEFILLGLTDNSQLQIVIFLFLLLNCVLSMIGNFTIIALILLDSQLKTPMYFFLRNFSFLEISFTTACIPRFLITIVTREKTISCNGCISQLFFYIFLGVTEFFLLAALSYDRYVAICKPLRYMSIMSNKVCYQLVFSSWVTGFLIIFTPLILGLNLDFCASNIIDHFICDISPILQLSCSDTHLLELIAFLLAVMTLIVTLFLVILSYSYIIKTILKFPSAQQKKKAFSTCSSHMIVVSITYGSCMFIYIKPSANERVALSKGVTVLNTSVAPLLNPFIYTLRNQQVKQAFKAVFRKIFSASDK
How it was run: as §1

O7E24 S193F P242S = tested on: T7, O7E24 S193F P242S
T7 sequence (whole entry): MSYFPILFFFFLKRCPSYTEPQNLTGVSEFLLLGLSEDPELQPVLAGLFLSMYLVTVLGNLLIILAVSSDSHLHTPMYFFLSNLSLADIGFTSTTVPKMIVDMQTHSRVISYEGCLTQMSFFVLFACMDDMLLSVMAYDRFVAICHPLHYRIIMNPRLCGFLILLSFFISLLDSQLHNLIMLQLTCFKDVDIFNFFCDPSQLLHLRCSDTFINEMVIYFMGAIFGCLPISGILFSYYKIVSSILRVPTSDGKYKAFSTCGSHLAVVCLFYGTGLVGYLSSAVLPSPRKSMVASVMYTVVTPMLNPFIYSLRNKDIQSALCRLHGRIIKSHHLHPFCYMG
How it was run: as §1

O7E24 = tested on: T8, O7E24
T8 sequence (whole entry): T7 sequence (whole entry) with F193S
How it was run: as §1

OR10A2 (Homo sapiens) = target: T9, OR10A2 (Homo sapiens) (UniProt Q9H208)
T9 sequence (whole entry): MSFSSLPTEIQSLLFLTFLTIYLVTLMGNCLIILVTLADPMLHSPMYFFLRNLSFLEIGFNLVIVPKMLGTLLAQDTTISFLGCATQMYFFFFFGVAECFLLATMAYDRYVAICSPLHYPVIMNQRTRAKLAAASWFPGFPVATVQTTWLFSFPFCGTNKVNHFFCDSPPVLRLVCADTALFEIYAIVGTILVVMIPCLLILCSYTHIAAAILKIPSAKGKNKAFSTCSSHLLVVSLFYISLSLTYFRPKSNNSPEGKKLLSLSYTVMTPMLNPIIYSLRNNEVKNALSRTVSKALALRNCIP
How it was run: as §1

OR10A3 (Homo sapiens) = target: T10, OR10A3 (Homo sapiens) (UniProt P58181)
T10 sequence (whole entry): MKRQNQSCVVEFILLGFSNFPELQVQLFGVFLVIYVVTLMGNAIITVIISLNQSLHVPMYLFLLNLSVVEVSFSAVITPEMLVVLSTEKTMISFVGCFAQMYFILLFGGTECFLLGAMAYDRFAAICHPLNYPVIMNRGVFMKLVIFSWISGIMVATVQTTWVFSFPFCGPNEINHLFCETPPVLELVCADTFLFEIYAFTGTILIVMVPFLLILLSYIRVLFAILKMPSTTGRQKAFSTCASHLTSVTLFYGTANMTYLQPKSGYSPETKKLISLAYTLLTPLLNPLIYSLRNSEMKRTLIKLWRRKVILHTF
How it was run: as §1

OR10A4 (Homo sapiens) = target: T11, OR10A4 (Homo sapiens) (UniProt Q9H209)
T11 sequence (whole entry): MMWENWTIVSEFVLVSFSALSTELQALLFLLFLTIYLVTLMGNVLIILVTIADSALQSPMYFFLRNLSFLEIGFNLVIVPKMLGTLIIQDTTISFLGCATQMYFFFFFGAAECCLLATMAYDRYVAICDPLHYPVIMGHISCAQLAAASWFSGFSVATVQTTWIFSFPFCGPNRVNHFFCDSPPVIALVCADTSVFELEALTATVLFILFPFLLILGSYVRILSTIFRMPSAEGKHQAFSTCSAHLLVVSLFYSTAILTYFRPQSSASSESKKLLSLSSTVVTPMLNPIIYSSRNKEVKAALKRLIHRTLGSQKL
How it was run: as §1

OR10A5 (Homo sapiens) = target: T12, OR10A5 (Homo sapiens) (UniProt Q9H207)
T12 sequence (whole entry): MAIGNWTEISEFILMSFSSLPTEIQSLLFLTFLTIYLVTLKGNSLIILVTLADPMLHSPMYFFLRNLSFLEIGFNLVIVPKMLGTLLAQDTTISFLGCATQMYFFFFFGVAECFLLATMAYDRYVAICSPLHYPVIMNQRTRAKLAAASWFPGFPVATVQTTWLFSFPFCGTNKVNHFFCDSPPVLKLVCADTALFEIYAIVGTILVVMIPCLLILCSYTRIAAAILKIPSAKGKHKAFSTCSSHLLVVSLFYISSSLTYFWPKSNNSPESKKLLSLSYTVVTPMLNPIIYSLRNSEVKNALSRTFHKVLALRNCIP
How it was run: as §1

OR10A6 (Homo sapiens) = target: T13, OR10A6 (Homo sapiens) (UniProt Q8NH74)
T13 sequence (whole entry): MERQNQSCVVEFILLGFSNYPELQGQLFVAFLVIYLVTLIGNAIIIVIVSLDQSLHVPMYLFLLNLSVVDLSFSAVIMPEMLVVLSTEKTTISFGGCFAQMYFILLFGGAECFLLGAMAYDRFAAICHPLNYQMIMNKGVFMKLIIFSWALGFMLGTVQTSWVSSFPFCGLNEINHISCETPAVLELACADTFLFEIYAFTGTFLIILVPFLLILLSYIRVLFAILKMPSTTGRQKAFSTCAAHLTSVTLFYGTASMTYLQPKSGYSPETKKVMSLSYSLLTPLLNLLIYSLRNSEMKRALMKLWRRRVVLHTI
How it was run: as §1

OR10A7 (Homo sapiens) = target: T14, OR10A7 (Homo sapiens) (UniProt Q8NGE5)
T14 sequence (whole entry): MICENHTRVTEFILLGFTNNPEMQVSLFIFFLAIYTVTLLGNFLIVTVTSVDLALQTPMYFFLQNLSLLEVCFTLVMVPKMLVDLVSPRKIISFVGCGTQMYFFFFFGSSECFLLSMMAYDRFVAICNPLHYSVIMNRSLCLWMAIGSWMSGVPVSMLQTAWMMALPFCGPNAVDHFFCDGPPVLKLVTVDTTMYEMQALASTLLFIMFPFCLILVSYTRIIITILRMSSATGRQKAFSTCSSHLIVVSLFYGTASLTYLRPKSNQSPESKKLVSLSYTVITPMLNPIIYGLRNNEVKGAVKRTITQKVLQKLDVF
How it was run: as §1

OR10AD1 (Homo sapiens) = target: T15, OR10AD1 (Homo sapiens) (UniProt Q8NGE0)
T15 sequence (whole entry): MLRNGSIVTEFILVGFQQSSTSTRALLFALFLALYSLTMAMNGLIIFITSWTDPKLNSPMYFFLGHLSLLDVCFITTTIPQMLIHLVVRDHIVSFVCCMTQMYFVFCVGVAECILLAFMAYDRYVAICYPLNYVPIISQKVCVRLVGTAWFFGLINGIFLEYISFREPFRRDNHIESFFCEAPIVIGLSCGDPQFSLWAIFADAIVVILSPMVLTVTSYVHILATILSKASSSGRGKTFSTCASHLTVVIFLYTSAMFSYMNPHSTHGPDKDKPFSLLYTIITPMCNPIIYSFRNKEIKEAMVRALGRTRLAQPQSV
How it was run: as §1

OR10AG1 (Homo sapiens) = target: T16, OR10AG1 (Homo sapiens) (UniProt Q8NH19)
T16 sequence (whole entry): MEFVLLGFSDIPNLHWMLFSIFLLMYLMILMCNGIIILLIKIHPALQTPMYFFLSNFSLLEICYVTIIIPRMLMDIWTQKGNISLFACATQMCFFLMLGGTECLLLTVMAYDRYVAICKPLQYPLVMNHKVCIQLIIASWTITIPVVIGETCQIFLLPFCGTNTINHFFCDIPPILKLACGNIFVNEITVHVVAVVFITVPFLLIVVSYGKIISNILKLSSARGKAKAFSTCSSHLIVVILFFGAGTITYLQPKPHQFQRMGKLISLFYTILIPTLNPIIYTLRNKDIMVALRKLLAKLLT
How it was run: as §1

OR10C1 (Homo sapiens) = target: T17, OR10C1 (Homo sapiens) (UniProt Q96KK4)
T17 sequence (whole entry): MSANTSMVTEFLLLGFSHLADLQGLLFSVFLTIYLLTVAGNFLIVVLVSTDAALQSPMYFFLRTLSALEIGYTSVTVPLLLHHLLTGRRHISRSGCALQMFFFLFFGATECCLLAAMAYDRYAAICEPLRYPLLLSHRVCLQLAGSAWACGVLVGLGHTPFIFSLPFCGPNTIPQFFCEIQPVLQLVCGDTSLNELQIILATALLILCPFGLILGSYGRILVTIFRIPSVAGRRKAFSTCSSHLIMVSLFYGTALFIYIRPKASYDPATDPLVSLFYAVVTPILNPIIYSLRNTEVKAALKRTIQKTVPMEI
How it was run: as §1

OR10D3 (Homo sapiens) = target: T18, OR10D3 (Homo sapiens) (UniProt Q8NH80)
T18 sequence (whole entry): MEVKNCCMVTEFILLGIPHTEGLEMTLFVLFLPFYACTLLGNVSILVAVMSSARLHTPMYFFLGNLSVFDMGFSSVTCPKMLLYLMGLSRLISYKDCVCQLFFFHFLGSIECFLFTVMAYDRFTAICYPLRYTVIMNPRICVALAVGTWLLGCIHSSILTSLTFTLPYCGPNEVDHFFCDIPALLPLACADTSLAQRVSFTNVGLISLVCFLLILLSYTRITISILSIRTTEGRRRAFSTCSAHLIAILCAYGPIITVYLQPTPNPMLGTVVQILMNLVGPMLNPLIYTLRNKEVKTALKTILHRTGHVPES
How it was run: as §1

Measured: odorant receptor agonist call

CC1=C(O)C(=O)C(C)O1 (stereo unspecified)
inactive: all assays above

CCC1OC(=O)C(O)=C1C (stereo unspecified)
inactive: all assays above
